Laboratory results from ChEMBL document CHEMBL1145859, “Tethered dimers as NAD synthetase inhibitors with antibacterial activity” (J Med Chem, 2003).
In brackets after ≈: the same amount, converted by molar mass.

Columns and labels:
Salmonella enteritidis [1] = experiment: Minimum inhibitory concentration required against Salmonella enteritidis ATCC 13076; format: functional, Salmonella enterica subsp. enterica serovar Enteritidis; settings: Salmonella enterica
How it was run: (§1)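 Broth doubling-dilution MIC run in duplicate series from 50 µg/mL (1% DMSO final). Each tube received 0.01 mL of inoculum from a log-phase culture (5–6 h, 37 °C) adjusted to about 5 × 10^8 CFU/mL. Incubation 20 h at 37 ± 2 °C. MIC is the lowest concentration with no visible growth. Viability, sterility and reference-antibiotic controls included.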

Bacillus subtilis = experiment: Minimum inhibitory concentration required against Bacillus subtilis ATCC 14289; format: functional; how it was run: as §1
Staphylococcus aureus [2] = experiment: Minimum inhibitory concentration required against Staphylococcus aureus ATCC 29213; format: functional; how it was run: as §1
Pseudomonas aeruginosa = experiment: Minimum inhibitory concentration required against Pseudomonas aeruginosa ATCC 27853; format: functional; how it was run: as §1
[3] = biological target: T1, NH(3)-dependent NAD(+) synthetase (Bacillus subtilis (strain 168), UniProt P08164); experiment: Inhibitory activity against Bacillus subtilis NAD synthetase
T1 sequence (P08164 whole entry): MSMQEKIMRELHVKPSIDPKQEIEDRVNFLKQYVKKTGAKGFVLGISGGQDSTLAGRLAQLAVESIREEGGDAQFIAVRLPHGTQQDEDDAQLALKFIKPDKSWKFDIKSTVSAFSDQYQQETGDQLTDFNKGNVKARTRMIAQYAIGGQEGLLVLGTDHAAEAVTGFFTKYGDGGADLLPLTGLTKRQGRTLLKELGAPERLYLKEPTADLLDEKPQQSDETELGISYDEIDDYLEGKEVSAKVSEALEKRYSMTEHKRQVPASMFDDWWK
How it was run: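 Purified recombinant B. subtilis NAD synthetase (2.0 µg/mL) in coupled assay, pH 8.5: 58.5 mM HEPES, 18.5 mM NH4Cl, 19.5 mM KCl, 9.75 mM MgCl2, 1% EtOH, 0.1 mM NaAD, 0.3% BOG, 40 µg/mL yeast ADH, 0.2 mM ATP, 2.5% DMSO. ATP-started, 10 min, guanidine·HCl stop; NADH read at A340 and fluorescence 460 nm, background-subtracted; IC50 from % inhibition at six concentrations.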

Staphylococcus aureus [4] = experiment: Minimum inhibitory concentration required against Staphylococcus aureus ATCC 33591; format: functional; how it was run: as §1
Staphylococcus aureus [5] = experiment: Minimum inhibitory concentration required against Staphylococcus aureus ATCC 33593; format: functional; how it was run: as §1
Staphylococcus aureus [6] = experiment: Minimum inhibitory concentration required against Staphylococcus aureus ATCC 33592; format: functional; how it was run: as §1
Salmonella enteritidis [7] = experiment: microbe, parasite or virus in culture; settings: Salmonella enterica, ATCC 13076

Molecule	IC50 [3]	other results
C[N+](C)(C)c1ccc(CC(=O)OCCCCCCCCn2ccc3cc(OCc4ccccc4)ccc32)cc1	20 µM	MIC (Salmonella enteritidis [1]): > 50 µM; MIC (Bacillus subtilis): 1.5 µM; MIC (Staphylococcus aureus [2]): 3.1 µM; MIC (Pseudomonas aeruginosa): > 50 µM
COC(=O)c1cc2ccccc2n1CCCCCCCCOC(=O)Cc1ccc([N+](C)(C)C)cc1	14 µM	MIC (Salmonella enteritidis [1]): > 50 µM; MIC (Bacillus subtilis): 6.2 µM; MIC (Staphylococcus aureus [2]): 3.1 µM; MIC (Pseudomonas aeruginosa): > 50 µM
C[n+]1cccc(C(=O)OCCOCCOCCn2ccc3cc(OCc4ccccc4)ccc32)c1	> 200 µM	MIC (Bacillus subtilis): > 50 µM; MIC (Staphylococcus aureus [2]): > 50 µM
COC(=O)c1cc2cc(OCc3ccccc3)ccc2n1CCCCCCCCCOC(=O)c1ccc[n+](C)c1	27 µM	–
COC(=O)c1cc2ccccc2n1CCCCCCCOC(=O)c1ccc[n+](C)c1	34 µM	–
C[N+](C)(C)c1ccc(CC(=O)OCCCCCCCCCn2ccc3ccccc32)cc1	54 µM	–
C[N+](C)(C)c1ccc(CC(=O)OCCCCCn2ccc3cc(OCc4ccccc4)ccc32)cc1	60 µM	–
C[n+]1cccc(C(=O)OCCCn2ccc3cc([N+](=O)[O-])ccc32)c1	> 1000 µM	–
COC(=O)c1cc2ccccc2n1CCCCCCCCCOC(=O)c1ccc[n+](C)c1	34 µM	–
C[n+]1cccc(C(=O)OCCCCCCCCn2ccc3cc(OCc4ccccc4)ccc32)c1	–	MIC (Salmonella enteritidis [1]): 50 µM; MIC (Bacillus subtilis): 6.2 µM; MIC (Staphylococcus aureus [2]): 1.5 µM; MIC (Staphylococcus aureus [4]): 12.5 µM; MIC (Staphylococcus aureus [5]): 3.1 µM; MIC (Pseudomonas aeruginosa): 50 µM; MIC (Staphylococcus aureus [6]): 6.2 µM
COC(=O)c1cc2cc(OCc3ccccc3)ccc2n1CCCCCCCOC(=O)Cc1ccc([N+](C)(C)C)cc1	9 µM	MIC (Salmonella enteritidis [1]): > 50 µM; MIC (Bacillus subtilis): 1.5 µM; MIC (Staphylococcus aureus [2]): 1.5 µM; MIC (Staphylococcus aureus [4]): 6.2 µM; MIC (Staphylococcus aureus [5]): 3.1 µM; MIC (Pseudomonas aeruginosa): > 50 µM; MIC (Staphylococcus aureus [6]): 3.1 µM
C[n+]1cccc(C(=O)OCCn2ccc3cc([N+](=O)[O-])ccc32)c1	> 1000 µM	–
COC(=O)c1cc2ccccc2n1CCCCCCCCOC(=O)c1cc[n+](C)cc1	44 µM	–
O=C(OCCCCn1ccc2cc([N+](=O)[O-])ccc21)c1cccnc1	> 1000 µM	–
O=C(OCCCn1ccc2cc([N+](=O)[O-])ccc21)c1cccnc1	> 1000 µM	–
COc1ccc2c(ccn2CCCCCCCOC(=O)c2ccc[n+](C)c2)c1	24 µM	–
COC(=O)c1cc2cc(OCc3ccccc3)ccc2n1CCCCCCCCOC(=O)c1cc[n+](C)cc1	10 µM	MIC (Salmonella enteritidis [1]): > 50 µM; MIC (Bacillus subtilis): 12.5 µM; MIC (Staphylococcus aureus [2]): 6.2 µM; MIC (Pseudomonas aeruginosa): > 50 µM
C[n+]1cccc(C(=O)OCCCCCn2ccc3cc([N+](=O)[O-])ccc32)c1	1000 µM	–
O=C(OCCn1ccc2cc([N+](=O)[O-])ccc21)c1cccnc1	> 1000 µM	–
C[n+]1cccc(C(=O)OCCCCCCn2ccc3cc([N+](=O)[O-])ccc32)c1	500 µM	–
C[n+]1cccc(C(=O)OCCCCCCCn2ccc3ccccc32)c1	95 µM	–
C[N+](C)(C)c1ccc(CC(=O)OCCCCCCn2ccc3cc(OCc4ccccc4)ccc32)cc1	69 µM	–
C[n+]1cccc(C(=O)OCCCCCn2ccc3cc(OCc4ccccc4)ccc32)c1	94 µM	–
C[n+]1cccc(C(=O)OCCCCCCCCCn2ccc3ccccc32)c1	48 µM	–

Molecule	IC50 [3]	other results
O=C(OCCCCCCn1ccc2cc([N+](=O)[O-])ccc21)c1cccnc1	> 1000 µM	–
COC(=O)c1cc2cc(OCc3ccccc3)ccc2n1CCCCCCCOC(=O)c1ccc[n+](C)c1	18 µM	MIC (Salmonella enteritidis [1]): > 50 µM; MIC (Bacillus subtilis): 6.2 µM; MIC (Staphylococcus aureus [2]): 3.1 µM; MIC (Pseudomonas aeruginosa): > 50 µM
O=C(OCCCCCCCn1ccc2cc([N+](=O)[O-])ccc21)c1cccnc1	> 1000 µM	–
COC(=O)c1cc2cc(OCc3ccccc3)ccc2n1CCCCCCCCCOC(=O)Cc1ccc([N+](C)(C)C)cc1	18 µM	MIC (Bacillus subtilis): 1.5 µM; MIC (Staphylococcus aureus [2]): 6.2 µM
COC(=O)c1cc2cc(OCc3ccccc3)ccc2n1CCCCCCOC(=O)c1ccc[n+](C)c1	37 µM	–
COC(=O)c1cc2ccccc2n1CCCCCCCOC(=O)Cc1ccc([N+](C)(C)C)cc1	19 µM	MIC (Salmonella enteritidis [1]): > 50 µM; MIC (Bacillus subtilis): 1.5 µM; MIC (Staphylococcus aureus [2]): 12.5 µM; MIC (Pseudomonas aeruginosa): > 50 µM
C[N+](C)(C)c1ccc(CC(=O)OCCCCn2ccc3cc([N+](=O)[O-])ccc32)cc1	89 µM	–
C[n+]1cccc(C(=O)OCCCCCCn2ccc3cc(OCc4ccccc4)ccc32)c1	29 µM	–
C[N+](C)(C)c1ccc(CC(=O)OCCCCCCCCn2ccc3ccccc32)cc1	63 µM	–
O=C(OCCCCCCCCn1ccc2cc([N+](=O)[O-])ccc21)c1cccnc1	> 1000 µM	–
O=C(OCCCCCCCCn1ccc2cc(O)ccc21)c1cccnc1	> 200 µM	–
COC(=O)c1cc2cc(OCc3ccccc3)ccc2n1CCCCCCOC(=O)Cc1ccc([N+](C)(C)C)cc1	12 µM	–
C[N+](C)(C)c1ccc(CC(=O)OCCCCCCCCCn2ccc3cc([N+](=O)[O-])ccc32)cc1	24 µM	–
CO[C@H]1/C=C/O[C@@]2(C)Oc3c(C)c(O)c4c(O)c(c(/C=N/N5CCN(C)CC5)c(O)c4c3C2=O)NC(=O)/C(C)=C\C=C\[C@H](C)[C@H](O)[C@@H](C)[C@@H](O)[C@@H](C)[C@H](OC(C)=O)[C@@H]1C [RIFAMPIN]	> 1 µM	MIC (Bacillus subtilis): 1 µM (≈ 0.823 µg/mL)
O=C(OCCCCCn1ccc2cc([N+](=O)[O-])ccc21)c1cccnc1	> 1000 µM	–
C[n+]1cccc(C(=O)OCCCCn2ccc3cc([N+](=O)[O-])ccc32)c1	> 1000 µM	–
C[N+](C)(C)c1ccc(CC(=O)OCCCCCn2ccc3cc([N+](=O)[O-])ccc32)cc1	70 µM	–
COC(=O)c1cc2ccccc2n1CCCCCCOC(=O)Cc1ccc([N+](C)(C)C)cc1	24 µM	–
COC(=O)c1cc2cc(OCc3ccccc3)ccc2n1CCCCCCCCOC(=O)Cc1ccc([N+](C)(C)C)cc1	20 µM	–
GENTAMICIN	–	MIC (Pseudomonas aeruginosa): 2 µM
C[N+](C)(C)c1ccc(CC(=O)OCCCCCCn2ccc3cc([N+](=O)[O-])ccc32)cc1	84 µM	–
COc1cccc(OC)c1C(=O)N[C@@H]1C(=O)N2[C@@H]1SC(C)(C)[C@@H]2C(=O)O	> 1 µM	MIC (Staphylococcus aureus [2]): 1 µM (≈ 0.38 µg/mL); MIC (Staphylococcus aureus [4]): 32 µM (≈ 12.2 µg/mL); MIC (Staphylococcus aureus [5]): 32 µM (≈ 12.2 µg/mL); MIC (Staphylococcus aureus [6]): 32 µM (≈ 12.2 µg/mL)
COc1cc(Cc2cnc(N)nc2N)cc(OC)c1OC [TRIMETHOPRIM]	> 1 µM	MIC (Salmonella enteritidis [7]): 0.5 µM (≈ 0.145 µg/mL)
C[N+](C)(C)c1ccc(CC(=O)OCCCCn2ccc3cc(OCc4ccccc4)ccc32)cc1	84 µM	–
